Activity calls are given as the source filed them.
Legend:
Mus musculus [1] = assay: Neurotoxicity in Kunming mouse assessed as minimum motor impairment at 100 mg/kg, ip after 4 hrs by rotarod test; format: toxicity, organism-based; design: dose 100 mg/kg, route intraperitoneal; settings: in vivo
Summary of the method: (§1)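 Rotorod neurotoxicity in male Kunming mice (20 ± 2.0 g) given ip doses of 30, 100 or 300 mg/kg as a suspension in 0.5% methylcellulose, one to four mice per dose. Motor impairment was examined at 0.5 h and 4.0 h after injection. Reported as number of animals showing toxicity/number tested.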

Mus musculus [2] = assay: Anticonvulsant activity in Kunming mouse assessed as protection against subcutaneous pentylenetetrazole-induced seizures at 100 mg/kg, ip after 0.5 hrs; format: functional, organism-based; design: dose 100 mg/kg
Summary of the method: (§2)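 Male Kunming mice (20 ± 2.0 g) received the compound ip as a suspension in 0.5% methylcellulose at 30, 100 or 300 mg/kg, one to four mice per dose. Pentylenetetrazole in 0.9% saline was given sc at 0.5 h and 4.0 h after dosing. Protection meant no threshold seizure (one clonic spasm episode of at least 5 s). Scored as protected/tested.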

Mus musculus [3] = assay: Anticonvulsant activity in Kunming mouse assessed as protection against subcutaneous pentylenetetrazole-induced seizures at 100 mg/kg, ip after 4 hrs; format: functional, organism-based; design: dose 100 mg/kg; summary of the method: as §2
Mus musculus [4] = assay: Anticonvulsant activity in Kunming mouse assessed as protection against maximal electroshock-induced seizures at 100 mg/kg, ip after 0.5 hrs; format: functional, organism-based; design: dose 100 mg/kg
Mus musculus [5] = assay: Anticonvulsant activity in Kunming mouse assessed as protection against subcutaneous pentylenetetrazole-induced seizures at 300 mg/kg, ip after 4 hrs; format: functional, organism-based; design: dose 300 mg/kg; summary of the method: as §2
Mus musculus [6] = assay: Anticonvulsant activity in Kunming mouse assessed as protection against maximal electroshock-induced seizures at 30 mg/kg, ip after 4 hrs; format: functional, organism-based; design: dose 30 mg/kg
Mus musculus [7] = assay: Anticonvulsant activity in Kunming mouse assessed as protection against subcutaneous pentylenetetrazole-induced seizures at 30 mg/kg, ip after 0.5 hrs; format: functional, organism-based; design: dose 30 mg/kg; summary of the method: as §2
Mus musculus [8] = assay: Neurotoxicity in Kunming mouse assessed as minimum motor impairment at 30 mg/kg, ip after 4 hrs by rotarod test; format: toxicity, organism-based; design: dose 30 mg/kg, route intraperitoneal; settings: in vivo; summary of the method: as §1
Mus musculus [9] = assay: Neurotoxicity in Kunming mouse assessed as minimum motor impairment at 100 mg/kg, ip after 0.5 hrs by rotarod test; format: toxicity, organism-based; design: dose 100 mg/kg, route intraperitoneal; settings: in vivo; summary of the method: as §1
Mus musculus [10] = assay: Anticonvulsant activity in Kunming mouse assessed as protection against maximal electroshock-induced seizures at 30 mg/kg, ip after 0.5 hrs; format: functional, organism-based; design: dose 30 mg/kg
Mus musculus [11] = assay: Anticonvulsant activity in Kunming mouse assessed as protection against maximal electroshock-induced seizures at 100 mg/kg, ip after 4 hrs; format: functional, organism-based; design: dose 100 mg/kg
Mus musculus [12] = assay: Anticonvulsant activity in Kunming mouse assessed as protection against subcutaneous pentylenetetrazole-induced seizures at 30 mg/kg, ip after 4 hrs; format: functional, organism-based; design: dose 30 mg/kg; summary of the method: as §2
Mus musculus [13] = assay: Neurotoxicity in Kunming mouse assessed as minimum motor impairment at 30 mg/kg, ip after 0.5 hrs by rotarod test; format: toxicity, organism-based; design: dose 30 mg/kg, route intraperitoneal; settings: in vivo; summary of the method: as §1
Mus musculus [14] = assay: Neurotoxicity in Kunming mouse assessed as minimum motor impairment at 300 mg/kg, ip after 4 hrs by rotarod test; format: toxicity, organism-based; design: dose 300 mg/kg, route intraperitoneal; settings: in vivo; summary of the method: as §1
Mus musculus [15] = assay: Anticonvulsant activity in Kunming mouse assessed as protection against maximal electroshock-induced seizures at 300 mg/kg, ip after 4 hrs; format: functional, organism-based; design: dose 300 mg/kg
Mus musculus [16] = assay: Neurotoxicity in Kunming mouse assessed as minimum motor impairment at 300 mg/kg, ip after 0.5 hrs by rotarod test; format: toxicity, organism-based; design: dose 300 mg/kg, route intraperitoneal; settings: in vivo; summary of the method: as §1
Mus musculus [17] = assay: Anticonvulsant activity in Kunming mouse assessed as protection against subcutaneous pentylenetetrazole-induced seizures at 300 mg/kg, ip after 0.5 hrs; format: functional, organism-based; design: dose 300 mg/kg; summary of the method: as §2
Mus musculus [18] = assay: Anticonvulsant activity in Kunming mouse assessed as protection against maximal electroshock-induced seizures at 300 mg/kg, ip after 0.5 hrs; format: functional, organism-based; design: dose 300 mg/kg

Row | SMILES | Activity (Mus musculus [1]) | Activity (Mus musculus [2]) | Activity (Mus musculus [3]) | Activity (Mus musculus [4]) | Activity (Mus musculus [5]) | Activity (Mus musculus [6]) | Activity (Mus musculus [7]) | Activity (Mus musculus [8]) | Activity (Mus musculus [9]) | Activity (Mus musculus [10]) | Activity (Mus musculus [11]) | Activity (Mus musculus [12]) | Activity (Mus musculus [13]) | Activity (Mus musculus [14]) | Activity (Mus musculus [15]) | Activity (Mus musculus [16]) | Activity (Mus musculus [17]) | Activity (Mus musculus [18])
1 | CN1C(=O)NC2(CC2c2ccc(Cl)cc2)C1=O (configuration not stated) | Toxic | inactive | inactive | Active | inactive | inactive | inactive | Non-toxic | Toxic | inactive | inactive | inactive | Non-toxic |  |  |  |  | 
2 | CCCC1CC12NC(=O)N(C)C2=O (configuration not stated) | Non-toxic | inactive | inactive | Active | inactive | inactive | inactive | Non-toxic | Non-toxic | inactive |  | inactive | Toxic | Toxic | Active | Toxic | inactive | 
3 | CC(C)C1CC12NC(=O)N(C)C2=O (configuration not stated) | Non-toxic | inactive | inactive | Active | inactive |  | inactive | Non-toxic | Non-toxic | Active |  | inactive | Non-toxic |  | Active | Non-toxic | inactive | 
4 | CN1C(=O)NC2(CC2c2ccc(Br)cc2)C1=O (configuration not stated) | Non-toxic | inactive | inactive | inactive | inactive | inactive | inactive | Non-toxic |  | inactive | inactive | inactive | Non-toxic |  | Active | Non-toxic | inactive | Active
5 | CCC(CC)C1CC12NC(=O)N(C)C2=O (configuration not stated) | Non-toxic | inactive | inactive |  |  | inactive | inactive | Non-toxic | Non-toxic | inactive | inactive | inactive | Non-toxic | Non-toxic |  | Non-toxic | inactive | Active
6 | COc1cc(C2CC23NC(=O)N(C)C3=O)cc(OC)c1OC (configuration not stated) | Non-toxic | inactive | inactive | Active |  | inactive | inactive | Non-toxic | Non-toxic | inactive | inactive | inactive | Non-toxic | Non-toxic | Active | Non-toxic |  | 
7 | COc1ccc(C2CC23NC(=O)N(C)C3=O)cc1OC (configuration not stated) | Non-toxic | inactive | inactive | Active |  | inactive | inactive | Non-toxic | Non-toxic | Active |  | inactive | Non-toxic |  | Active |  |  | 
8 | COc1ccc(C2CC23NC(=O)N(C)C3=O)cc1 (configuration not stated) | Non-toxic | inactive | inactive |  | inactive | inactive | inactive | Non-toxic | Non-toxic | inactive | inactive | inactive | Non-toxic | Non-toxic | Active | Non-toxic |  | Active
9 | CCC1CC12NC(=O)N(C)C2=O (configuration not stated) | Non-toxic | inactive | inactive |  |  | inactive | inactive | Non-toxic | Non-toxic | inactive | inactive | inactive | Non-toxic |  | Active | Non-toxic | inactive | Active
10 | CN1C(=O)NC2(CC2c2ccccc2Cl)C1=O (configuration not stated) | Non-toxic | inactive | inactive |  | inactive | inactive | inactive | Non-toxic |  | inactive | inactive | inactive | Non-toxic | Toxic | inactive | Toxic | inactive | Active
11 | CC(C)CC1CC12NC(=O)N(C)C2=O (configuration not stated) | Non-toxic | inactive | inactive | Active | inactive | inactive | Active | Non-toxic | Non-toxic | Active |  | inactive | Toxic | Non-toxic |  | Toxic |  | 
12 | Cc1ccc(C2CC23NC(=O)N(C)C3=O)cc1 (configuration not stated) | Non-toxic | inactive | inactive | Active |  | inactive | inactive | Non-toxic | Non-toxic | Active |  | inactive | Non-toxic | Non-toxic |  | Toxic |  | 
13 | CN1C(=O)NC2(CC2c2ccco2)C1=O (configuration not stated) |  | inactive | inactive | inactive | inactive | inactive | inactive | Non-toxic |  | inactive | inactive | inactive | Toxic |  | inactive |  | inactive | Active
14 | COc1ccc(OC)c(C2CC23NC(=O)N(C)C3=O)c1 (configuration not stated) | Non-toxic | inactive | inactive | Active | inactive | inactive | inactive | Non-toxic | Non-toxic | Active |  | inactive | Non-toxic |  |  |  | inactive | 

From ChEMBL document CHEMBL1240414, “Synthesis and anticonvulsant activity of new 6-methyl-1-substituted-4,6-diazaspiro[2.4]heptane-5,7-diones” (Eur J Med Chem, 2010)
